In ChEMBL document CHEMBL4265950, “Discovery of furyl/thienyl β-carboline derivatives as potent and selective PDE5 inhibitors with excellent vasorelaxant effect” (Eur J Med Chem, 2018):

Columns and labels:
[1] = target: T1, cGMP-specific 3',5'-cyclic phosphodiesterase (Homo sapiens, UniProt O76074); test: Inhibition of full length recombinant human N-terminal GST-tagged PDE5A1 expressed in baculovirus infected sf9 cells at 100 nM using FAM-cyclic-3',5-GMP as substrate after 1 hr by fluorescence polarization assay relative to control
How it was run: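 Single-point test at 100 nM, reported as percent inhibition. Human PDE5 at 15 ng/mL with 100 nM FAM-cGMP in MOPS pH 7.5 buffer (MgCl2, EDTA, BSA, DTT), 1% DMSO final, 60 min at 25 °C. Binding agent added for 1 h, then fluorescence polarization read at […] nm.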

[2] = target: T1, cGMP-specific 3',5'-cyclic phosphodiesterase; test: Inhibition of full length recombinant human N-terminal GST-tagged PDE5A1 expressed in baculovirus infected sf9 cells using FAM-cyclic-3',5-GMP as substrate after 1 hr by fluorescence polarization assay
[3] = target: Dual specificity calcium/calmodulin-dependent 3',5'-cyclic nucleotide phosphodiesterase 1A (Homo sapiens, UniProt P54750); test: Inhibition of full length recombinant human N-terminal GST-tagged PDE1A expressed in baculovirus infected sf9 cells using FAM-cyclic-3',5-AMP as substrate after 1 hr by fluorescence polarization assay
Dual specificity calcium/calmodulin-dependent 3',5'-cyclic nucleotide phosphodiesterase 1A, sequence (P54750 whole entry, canonical isoform): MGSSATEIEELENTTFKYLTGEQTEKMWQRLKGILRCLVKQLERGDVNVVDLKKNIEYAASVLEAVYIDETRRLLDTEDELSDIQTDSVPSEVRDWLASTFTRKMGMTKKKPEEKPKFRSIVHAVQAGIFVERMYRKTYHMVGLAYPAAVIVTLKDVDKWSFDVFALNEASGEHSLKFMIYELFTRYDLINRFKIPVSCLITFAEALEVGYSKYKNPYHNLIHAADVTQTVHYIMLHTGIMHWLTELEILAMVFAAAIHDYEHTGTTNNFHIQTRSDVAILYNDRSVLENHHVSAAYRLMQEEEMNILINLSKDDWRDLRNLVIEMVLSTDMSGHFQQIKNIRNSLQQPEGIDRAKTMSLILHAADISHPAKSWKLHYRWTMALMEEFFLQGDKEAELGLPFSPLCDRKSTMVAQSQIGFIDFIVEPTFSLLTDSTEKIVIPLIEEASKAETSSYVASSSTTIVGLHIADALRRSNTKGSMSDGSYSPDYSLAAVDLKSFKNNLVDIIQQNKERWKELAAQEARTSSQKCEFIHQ
How it was run: (§1)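 Fluorescence polarization assay run at 25 °C for 60 min in 40 mM MOPS pH 7.5, 0.5 mM EDTA, 15 mM MgCl2, 0.15 mg/mL BSA, 1 mM DTT, 0.05% ProClin 200. Contained 15 ng/mL PDE isoform and 100 nM FAM-cGMP or FAM-cAMP according to isoform, with 1% DMSO final. Binding agent added for 1 h at 25 °C; read at […] nm. IC50 from normalized nonlinear dose-response fit.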

[4] = target: cGMP-dependent 3',5'-cyclic phosphodiesterase (Homo sapiens, UniProt O00408); test: Inhibition of recombinant human N-terminal FLAG-tagged PDE2A (2 to 941 residues) expressed in baculovirus infected sf9 cells using FAM-cyclic-3',5-AMP as substrate after 1 hr by fluorescence polarization assay; how it was run: as §1
cGMP-dependent 3',5'-cyclic phosphodiesterase, sequence (O00408 whole entry, the tested form may be a part): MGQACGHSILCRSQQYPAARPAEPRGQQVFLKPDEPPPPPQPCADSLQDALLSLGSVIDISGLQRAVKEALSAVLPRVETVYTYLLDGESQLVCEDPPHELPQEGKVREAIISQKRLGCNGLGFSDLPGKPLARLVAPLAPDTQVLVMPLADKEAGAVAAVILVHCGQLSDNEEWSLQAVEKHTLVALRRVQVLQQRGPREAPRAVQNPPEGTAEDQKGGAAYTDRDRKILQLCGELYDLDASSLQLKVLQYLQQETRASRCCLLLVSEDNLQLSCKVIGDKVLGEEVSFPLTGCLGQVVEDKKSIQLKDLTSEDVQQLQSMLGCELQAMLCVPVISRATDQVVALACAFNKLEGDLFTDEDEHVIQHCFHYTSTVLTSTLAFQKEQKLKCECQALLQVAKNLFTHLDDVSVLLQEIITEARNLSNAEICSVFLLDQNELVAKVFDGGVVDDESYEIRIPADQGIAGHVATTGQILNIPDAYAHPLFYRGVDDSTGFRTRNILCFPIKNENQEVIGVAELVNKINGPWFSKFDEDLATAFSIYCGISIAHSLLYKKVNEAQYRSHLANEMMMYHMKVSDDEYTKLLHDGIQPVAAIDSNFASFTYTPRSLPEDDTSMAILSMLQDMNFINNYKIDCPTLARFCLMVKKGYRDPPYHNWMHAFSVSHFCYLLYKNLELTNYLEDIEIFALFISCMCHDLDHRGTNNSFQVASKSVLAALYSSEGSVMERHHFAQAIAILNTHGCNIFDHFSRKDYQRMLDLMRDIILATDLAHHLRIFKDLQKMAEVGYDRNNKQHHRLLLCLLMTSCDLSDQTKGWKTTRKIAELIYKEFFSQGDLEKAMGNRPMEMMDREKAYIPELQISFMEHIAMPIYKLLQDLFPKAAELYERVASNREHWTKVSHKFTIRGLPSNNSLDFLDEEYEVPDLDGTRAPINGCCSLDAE

[5] = target: cGMP-inhibited 3',5'-cyclic phosphodiesterase 3B (Homo sapiens, UniProt Q13370); test: Inhibition of recombinant human N-terminal GST-tagged PDE3B (592 to end residues) expressed in baculovirus infected sf9 cells using FAM-cyclic-3',5-AMP as substrate after 1 hr by fluorescence polarization assay; how it was run: as §1
cGMP-inhibited 3',5'-cyclic phosphodiesterase 3B, sequence (Q13370 whole entry): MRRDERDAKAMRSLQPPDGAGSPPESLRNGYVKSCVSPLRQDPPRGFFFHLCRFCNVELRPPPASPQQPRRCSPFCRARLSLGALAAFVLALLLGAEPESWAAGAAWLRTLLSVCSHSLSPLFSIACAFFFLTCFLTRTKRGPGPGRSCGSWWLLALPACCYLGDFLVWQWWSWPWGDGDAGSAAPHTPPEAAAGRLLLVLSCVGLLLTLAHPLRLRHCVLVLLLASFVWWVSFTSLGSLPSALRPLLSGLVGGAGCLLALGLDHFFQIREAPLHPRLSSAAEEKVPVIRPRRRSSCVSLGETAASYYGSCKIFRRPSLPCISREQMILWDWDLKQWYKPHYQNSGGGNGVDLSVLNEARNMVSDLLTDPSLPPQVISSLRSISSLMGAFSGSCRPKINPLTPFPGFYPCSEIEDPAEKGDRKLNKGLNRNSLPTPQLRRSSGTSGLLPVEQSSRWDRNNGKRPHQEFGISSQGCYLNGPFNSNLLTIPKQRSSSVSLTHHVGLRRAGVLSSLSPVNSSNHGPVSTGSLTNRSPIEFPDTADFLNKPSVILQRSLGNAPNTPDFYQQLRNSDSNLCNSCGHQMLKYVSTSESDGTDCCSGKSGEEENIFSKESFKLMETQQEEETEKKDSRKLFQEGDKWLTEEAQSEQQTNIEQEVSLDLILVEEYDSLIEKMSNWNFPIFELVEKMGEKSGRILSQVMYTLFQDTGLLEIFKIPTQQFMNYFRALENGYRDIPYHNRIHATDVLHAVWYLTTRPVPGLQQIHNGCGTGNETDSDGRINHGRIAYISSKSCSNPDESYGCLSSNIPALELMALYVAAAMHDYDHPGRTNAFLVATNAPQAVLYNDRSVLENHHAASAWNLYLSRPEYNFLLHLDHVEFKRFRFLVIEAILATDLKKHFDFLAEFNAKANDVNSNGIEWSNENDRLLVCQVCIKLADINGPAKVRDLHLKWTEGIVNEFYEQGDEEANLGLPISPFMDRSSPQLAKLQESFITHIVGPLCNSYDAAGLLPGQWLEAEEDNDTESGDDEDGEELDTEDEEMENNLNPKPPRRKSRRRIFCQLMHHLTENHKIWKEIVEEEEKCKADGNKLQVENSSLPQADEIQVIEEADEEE

[6] = target: 3',5'-cyclic-AMP phosphodiesterase 4A (Homo sapiens, UniProt P27815); test: Inhibition of full length recombinant human N-terminal GST-tagged PDE4A1A expressed in baculovirus infected sf9 cells using FAM-cyclic-3',5-AMP as substrate after 1 hr by fluorescence polarization assay
[7] = target: Cone cGMP-specific 3',5'-cyclic phosphodiesterase subunit alpha' (Homo sapiens, UniProt P51160); test: Inhibition of full length recombinant human N-terminal GST-tagged PDE6C expressed in baculovirus infected sf9 cells using […] as substrate after 1 hr by fluorescence polarization assay
Cone cGMP-specific 3',5'-cyclic phosphodiesterase subunit alpha', sequence (P51160 whole entry): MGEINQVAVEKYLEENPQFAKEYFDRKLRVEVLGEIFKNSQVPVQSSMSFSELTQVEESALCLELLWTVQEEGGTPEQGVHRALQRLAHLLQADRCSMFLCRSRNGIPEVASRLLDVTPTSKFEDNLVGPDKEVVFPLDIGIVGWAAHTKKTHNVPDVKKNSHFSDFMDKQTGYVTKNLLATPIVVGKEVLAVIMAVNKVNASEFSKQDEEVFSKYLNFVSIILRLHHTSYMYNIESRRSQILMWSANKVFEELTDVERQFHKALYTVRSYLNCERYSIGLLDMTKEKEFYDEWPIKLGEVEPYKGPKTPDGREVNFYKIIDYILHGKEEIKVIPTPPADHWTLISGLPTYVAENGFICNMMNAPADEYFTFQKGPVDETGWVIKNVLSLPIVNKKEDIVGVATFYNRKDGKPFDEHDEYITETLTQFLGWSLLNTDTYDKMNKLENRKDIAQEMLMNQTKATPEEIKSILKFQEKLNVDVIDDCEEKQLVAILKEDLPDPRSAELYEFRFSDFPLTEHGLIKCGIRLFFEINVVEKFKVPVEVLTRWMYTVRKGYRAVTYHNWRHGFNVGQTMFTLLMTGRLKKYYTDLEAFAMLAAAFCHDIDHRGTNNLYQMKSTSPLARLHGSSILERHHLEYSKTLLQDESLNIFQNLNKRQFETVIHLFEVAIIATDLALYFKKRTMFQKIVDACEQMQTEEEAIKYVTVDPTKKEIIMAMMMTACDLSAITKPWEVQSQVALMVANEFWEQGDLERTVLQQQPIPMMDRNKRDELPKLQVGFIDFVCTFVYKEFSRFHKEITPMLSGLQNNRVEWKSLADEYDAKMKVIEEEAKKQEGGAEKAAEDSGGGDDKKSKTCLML

Homo sapiens [8] = species: Homo sapiens; test: Selectivity index, ratio of IC50 for inhibition of full length recombinant human N-terminal GST-tagged PDE6C expressed in baculovirus infected sf9 cells to IC50 for inhibition of full length recombinant human N-terminal GST-tagged PDE5A1 expressed in baculovirus infected sf9 cells
[9] = target: Dual 3',5'-cyclic-AMP and -GMP phosphodiesterase 11A (Homo sapiens, UniProt Q9HCR9); test: Inhibition of full length recombinant human N-terminal GST-tagged PDE11A4 expressed in baculovirus infected sf9 cells using FAM-cyclic-3',5-AMP as substrate after 1 hr by fluorescence polarization assay
Dual 3',5'-cyclic-AMP and -GMP phosphodiesterase 11A, sequence (Q9HCR9 whole entry): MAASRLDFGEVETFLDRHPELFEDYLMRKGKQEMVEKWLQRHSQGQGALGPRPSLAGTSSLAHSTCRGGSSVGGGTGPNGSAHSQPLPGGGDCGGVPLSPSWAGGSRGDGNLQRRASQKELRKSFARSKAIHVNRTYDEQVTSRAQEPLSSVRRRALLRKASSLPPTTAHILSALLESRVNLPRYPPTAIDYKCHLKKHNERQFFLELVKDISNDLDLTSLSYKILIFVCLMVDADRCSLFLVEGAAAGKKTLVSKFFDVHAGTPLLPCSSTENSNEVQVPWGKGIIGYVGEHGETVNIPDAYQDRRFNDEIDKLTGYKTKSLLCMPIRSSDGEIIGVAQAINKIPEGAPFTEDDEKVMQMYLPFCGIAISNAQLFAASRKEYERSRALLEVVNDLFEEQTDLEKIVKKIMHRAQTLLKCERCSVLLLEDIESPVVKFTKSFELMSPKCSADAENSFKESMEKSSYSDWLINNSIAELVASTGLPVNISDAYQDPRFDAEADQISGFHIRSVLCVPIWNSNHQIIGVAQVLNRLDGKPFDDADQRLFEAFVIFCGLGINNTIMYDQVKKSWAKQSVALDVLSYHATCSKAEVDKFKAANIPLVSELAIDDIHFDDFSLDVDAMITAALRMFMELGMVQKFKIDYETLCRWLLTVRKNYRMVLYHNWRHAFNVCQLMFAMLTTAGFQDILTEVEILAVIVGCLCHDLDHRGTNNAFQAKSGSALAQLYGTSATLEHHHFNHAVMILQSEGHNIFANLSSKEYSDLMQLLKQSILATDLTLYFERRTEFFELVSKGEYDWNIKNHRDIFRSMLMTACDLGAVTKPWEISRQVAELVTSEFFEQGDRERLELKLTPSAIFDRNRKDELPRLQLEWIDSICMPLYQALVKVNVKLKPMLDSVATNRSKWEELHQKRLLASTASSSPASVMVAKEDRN

Homo sapiens [10] = species: Homo sapiens; test: Selectivity index, ratio of IC50 for inhibition of full length recombinant human N-terminal GST-tagged PDE11A4 expressed in baculovirus infected sf9 cells to IC50 for inhibition of full length recombinant human N-terminal GST-tagged PDE5A1 expressed in baculovirus infected sf9 cells

SMILES	inhibition [1] [%]	IC50 [2] [nM]	also measured
CCc1ccc(C(=O)c2[nH]c3ccccc3c2C[C@H]2NC(=O)CN(C)C2=O)s1	21.1	–	–
CCc1ccc(C2c3[nH]c4ccccc4c3CCN2C(=O)/C=C/c2ccc(C(=O)OC)cc2)s1 (centres undefined)	43.9	–	–
CCCc1ccc(C(=O)c2[nH]c3ccccc3c2CCNc2ccc(-c3ccccn3)cn2)s1	18.3	–	–
O=C(c1cc2ccccc2o1)c1[nH]c2ccccc2c1CCNc1ccc(-c2ccccn2)cn1	17.7	–	–
Cc1cc(C2c3[nH]c4ccccc4c3CCN2c2ccc(-c3ccccn3)cn2)sc1C (centres undefined)	21.2	–	–
CCc1ccc(C(=O)c2[nH]c3ccccc3c2CCNc2ncc(-c3ccc(OC)c(OC)c3)cn2)s1	24.7	–	–
CCc1ccc(C2c3[nH]c4ccccc4c3CCN2c2ncc(-c3ccc(OC)c(OC)c3)cn2)s1 (centres undefined)	27.6	–	–
c1ccc(-c2ccc(N3CCc4c([nH]c5ccccc45)C3c3cc4ccccc4o3)nc2)nc1 (centres undefined)	15.2	–	–
COc1cccc2cc(C(=O)c3[nH]c4ccccc4c3CCNc3ccc(-c4ccccn4)cn3)oc12	23.9	–	–
CCc1ccc(C2c3[nH]c4ccccc4c3CCN2C(=O)/C=C/c2cccc(Br)c2)s1 (centres undefined)	33.7	–	–
CCc1ccc(C(=O)c2[nH]c3ccccc3c2C[C@@H]2NC(=O)CN(C)C2=O)s1	23.3	–	–
Cc1ccc(C2c3[nH]c4ccccc4c3CCN2c2ccc(-c3ccccn3)cn2)o1 (centres undefined)	23.2	–	–
Cc1cc(C(=O)c2[nH]c3ccccc3c2CCNc2ccc(-c3ccccn3)cn2)sc1C	1.7	–	–
CCc1ccc(C2c3[nH]c4ccccc4c3C(=O)CN2c2ncc(-c3ccc(OC)c(OC)c3)cn2)s1 (centres undefined)	69.4	39.7	IC50 [7]: 253 nM; Ratio IC50 (Homo sapiens [8]): 6; IC50 [9]: 153 nM; Ratio IC50 (Homo sapiens [10]): 4
CCc1ccc(C2c3[nH]c4ccccc4c3CCN2c2ncc(-c3ccc(OC)c(OC)c3)cn2)o1 (centres undefined)	47.6	177	–
COc1cccc2cc(C3c4[nH]c5ccccc5c4CCN3c3ccc(-c4ccccn4)cn3)oc12 (centres undefined)	17.5	–	–
CCc1ccc(C2c3[nH]c4ccccc4c3CCN2c2ccc(-c3ccccn3)cn2)o1 (centres undefined)	39.2	–	–
CCCc1ccc(C2c3[nH]c4ccccc4c3CCN2c2ccc(-c3ccccn3)cn2)s1 (centres undefined)	28	–	–
Cc1ccc(C(=O)c2[nH]c3ccccc3c2CCNc2ccc(-c3ccccn3)cn2)s1	20.4	–	–
CCc1ccc(C(=O)c2[nH]c3ccccc3c2CCNc2ncc(-c3ccc(OC)c(OC)c3)cn2)o1	29.1	–	–
CCc1ccc(C2c3[nH]c4ccccc4c3CCN2C(=O)/C=C/c2ccc(C(=O)O)cc2)s1 (centres undefined)	47.4	235	–
Cc1ccc(C(=O)c2[nH]c3ccccc3c2CCNc2ccc(-c3ccccn3)cn2)o1	23.7	–	–
Cc1ccc(C2c3[nH]c4ccccc4c3CCN2c2ccc(-c3ccccn3)cn2)s1 (centres undefined)	38.1	–	–
CCc1ccc(C(=O)c2[nH]c3ccccc3c2CCNc2ccc(-c3ccccn3)cn2)o1	16.1	–	–

More lines, main results first:

inhibition [1] [%]	IC50 [2] [nM]	SMILES	also measured
62.2	81.2	CCc1ccc([C@H]2c3[nH]c4ccccc4c3C[C@H]3C(=O)N(CC)C(=O)N23)o1	–
35.2	–	CN1CC(=O)N2[C@@H](c3ccco3)c3[nH]c4ccccc4c3C[C@@H]2C1=O	–
44.1	383	CCc1ccc([C@H]2c3[nH]c4ccccc4c3C[C@H]3C(=O)N(CC)C(=O)N23)s1	–
66.7	50.2	Cc1ccsc1[C@@H]1c2[nH]c3ccccc3c2C[C@@H]2C(=O)N(C)CC(=O)N12	–
39.1	–	CCc1ccc([C@H]2c3[nH]c4ccccc4c3C[C@@H]3C(=O)N(C)CC(=O)N23)o1	–
83.6	27.6	CCc1ccc([C@H]2c3[nH]c4ccccc4c3C[C@@H]3C(=O)N(CC)C(=O)N23)o1	IC50 [3]: > 20000 nM; IC50 [4]: > 20000 nM; IC50 [5]: > 20000 nM; IC50 [6]: > 10000 nM; IC50 [7]: 10 nM; Ratio IC50 (Homo sapiens [8]): 0.4; IC50 [9]: 802 nM; Ratio IC50 (Homo sapiens [10]): 29
38.8	–	CCc1ccc([C@H]2c3[nH]c4ccccc4c3C[C@@H]3C(=O)N(C)CC(=O)N23)s1	–
39.8	–	CN1CC(=O)N2[C@@H](c3ccc(Br)s3)c3[nH]c4ccccc4c3C[C@@H]2C1=O	–
76.2	36.4	CCCCN1C(=O)[C@H]2Cc3c([nH]c4ccccc34)[C@@H](c3ccc(CC)s3)N2C1=O	IC50 [3]: > 20000 nM; IC50 [4]: > 20000 nM; IC50 [5]: > 20000 nM; IC50 [6]: > 10000 nM; IC50 [7]: > 1000 nM; Ratio IC50 (Homo sapiens [8]): > 27; IC50 [9]: 386 nM; Ratio IC50 (Homo sapiens [10]): 10
27.3	–	CCc1ccc(C(=O)c2[nH]c3ccccc3c2C[C@@H]2NC(=O)N(CC)C2=O)s1	–
45.8	155	CCc1ccc([C@H]2c3[nH]c4ccccc4c3C[C@@H]3C(=O)N(CC)C(=O)N23)s1	–
89.5	36.9	Cc1ccc([C@@H]2c3[nH]c4ccccc4c3C[C@@H]3C(=O)N(C)CC(=O)N23)o1	–
11.1	–	CCc1ccc(C(=O)c2[nH]c3ccccc3c2C[C@H]2NC(=O)N(CC)C2=O)s1	–
27.7	–	CCN1C(=O)[C@@H]2Cc3c([nH]c4ccccc34)[C@H](c3sccc3C)N2C1=O	–
86.7	19.9	CCc1ccc([C@H]2c3[nH]c4ccccc4c3C[C@H]3C(=O)N(C)CC(=O)N23)s1	IC50 [3]: > 20000 nM; IC50 [4]: > 20000 nM; IC50 [5]: > 20000 nM; IC50 [6]: > 10000 nM; IC50 [7]: > 1000 nM; Ratio IC50 (Homo sapiens [8]): > 50; IC50 [9]: > 1000 nM; Ratio IC50 (Homo sapiens [10]): > 50
48.1	–	CN1CC(=O)N2[C@H](c3ccco3)c3[nH]c4ccccc4c3C[C@@H]2C1=O	–
41.1	–	CCc1ccc([C@@H]2c3[nH]c4ccccc4c3C[C@H]3C(=O)N(C)CC(=O)N23)o1	–
67.2	80.2	CN1CC(=O)N2[C@H](c3sccc3Br)c3[nH]c4ccccc4c3C[C@@H]2C1=O	–
40.5	–	Cc1ccc([C@H]2c3[nH]c4ccccc4c3C[C@@H]3C(=O)N(C)CC(=O)N23)o1	–
72.7	61	CCc1ccc([C@@H]2c3[nH]c4ccccc4c3C[C@H]3C(=O)N(C)CC(=O)N23)s1	–
69	56.4	CCc1ccc([C@H]2c3[nH]c4ccccc4c3C[C@H]3C(=O)N(C)CC(=O)N23)o1	–
41.6	–	CN1CC(=O)N2[C@@H](c3sccc3Br)c3[nH]c4ccccc4c3C[C@@H]2C1=O	–
79.4	30.3	CCCCN1C(=O)[C@@H]2Cc3c([nH]c4ccccc34)[C@@H](c3ccc(CC)s3)N2C1=O	IC50 [3]: > 20000 nM; IC50 [4]: > 20000 nM; IC50 [5]: > 20000 nM; IC50 [6]: > 10000 nM; IC50 [7]: 107 nM; Ratio IC50 (Homo sapiens [8]): 4; IC50 [9]: > 1000 nM; Ratio IC50 (Homo sapiens [10]): > 33
57.4	97.5	Cc1ccsc1[C@H]1c2[nH]c3ccccc3c2C[C@@H]2C(=O)N(C)CC(=O)N12	–
40.2	–	Cc1ccc([C@H]2c3[nH]c4ccccc4c3C[C@@H]3C(=O)N(C)CC(=O)N23)s1	–
35.9	–	CCCCN1C(=O)[C@@H]2Cc3c([nH]c4ccccc34)[C@H](c3ccc(CC)s3)N2C1=O	–
41.3	–	CCNC(=O)N1[C@H](c2ccc(CC)s2)c2[nH]c3ccccc3c2C[C@@H]1C(=O)OC	–
76.1	21.4	CCN1C(=O)[C@@H]2Cc3c([nH]c4ccccc34)[C@@H](c3sccc3C)N2C1=O	IC50 [3]: > 20000 nM; IC50 [4]: > 20000 nM; IC50 [5]: > 20000 nM; IC50 [6]: > 10000 nM; IC50 [7]: 13 nM; Ratio IC50 (Homo sapiens [8]): 0.6; IC50 [9]: 155 nM; Ratio IC50 (Homo sapiens [10]): 7
37.9	–	CCCCN1C(=O)[C@H]2Cc3c([nH]c4ccccc34)[C@H](c3ccc(CC)s3)N2C1=O	–
